Rows were chosen to be rich in hits. Some 2.5% of all compounds tested hit in one or more screens of this group.
MC4R antag cAMP – MC4R antagonists of cAMP signaling, primary screen, cell-based, TR-FRET, antagonist arm of biased-ligand search; MC4R-expressing cells, MTII-stimulated cAMP, LANCE TR-FRET; 0.48% of 360,000 active; AID 540295, 2011; inhibition, % at 6.5 µM;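 active = inhibition above its plate's cutoff, the mean of tested wells on that plate plus 3 SD, cut at about 29% in these data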
Target sequence (P32245 whole entry, looked up): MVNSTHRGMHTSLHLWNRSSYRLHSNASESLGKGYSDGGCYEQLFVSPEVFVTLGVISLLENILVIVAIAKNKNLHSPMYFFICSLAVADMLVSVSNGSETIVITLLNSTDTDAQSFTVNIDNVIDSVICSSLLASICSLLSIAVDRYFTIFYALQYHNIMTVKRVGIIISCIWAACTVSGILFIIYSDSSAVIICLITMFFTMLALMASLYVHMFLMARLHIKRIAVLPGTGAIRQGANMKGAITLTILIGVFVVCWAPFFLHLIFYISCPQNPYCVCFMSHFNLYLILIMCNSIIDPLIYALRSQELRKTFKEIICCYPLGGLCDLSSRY
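Assay system: U2OS-MC4R stable cell line; Also added: Melanotan II; Technique: Eu-cAMP/anti-cAMP TR-FRET, emission 671 nm; Times: 30-min compound, 1-h challenge, 1-h detection, room temperature.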
Exocytosis inh – LAMP-1 surface exposure blockers, TALL-104 cells – cell-based, flow cytometry, MLPCN library, primary screen. 0.66% of 360,000 active. AID 651702, 2012. TALL-104 LAMP-1 surface exposure; cells stimulated with thapsigargin and PMA. inhibition, % at 10 µM;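 active = inhibition above about 55%, limit read from the data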
sPLA2-III inh – human group III sPLA2 inhibitors, primary screen, biochemical, QFRET, BODIPY PC-A2 liposome substrate | Group 3 secretory phospholipase A2 (Homo sapiens), Q9NZ20 | QFRET BODIPY PC-A2 liposome hydrolysis, fluorescence | inhibition, % at 12.2 µM | 0.56% of 370,000 active | AID 743126, 2013;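 active = inhibition above mean plus 3 SD of compounds lying within the high and low control bounds, cut at about 19% in these data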
A1 inh – caspase 3/7 activation in MEF A1-2A-BIM cells, primary screen, A1 inhibitor project, cell-based, luminescence, HTS; Caspase-Glo 3/7 luminescence, 3 h; percent of clofoctol response, vehicle zero; caspase activation, % (test concentration not listed); 0.066% of 330,000 active; AID 2462, 2010;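 active = over half of replicate activation scores above 10%, or exactly half above 10 with the replicate mean above 10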
MC4R barr agon – MC4R agonists recruiting beta-arrestin, primary screen, cell-based, luminescence, agonist arm of biased-ligand search | U2OS MC4R beta-arrestin complementation; percent of melanotan II response, DMSO zero | activation, % at 8.9 µM | 0.98% of 360,000 active;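 active = activation above a per-plate cutoff, the mean activation of sample wells on that plate plus 3 SD, cut at about 8% in these data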
NTR1 agonist – agonists of human NTR1, primary screen, imaging, U2OS cells, beta-arrestin-GFP, high content; NTR1-U2OS beta-arrestin-GFP spot imaging, agonist mode; activation, % at 20 µM; 0.17% of 330,000 active;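 active = activation at or above 40% of the spot to cytoplasm intensity ratio, with at least 20 cells analyzed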
U2OS cAMP counter – nonselective cAMP signaling inhibitors, parental cells, counter-screen for MC4R biased antagonist project, cell-based, TR-FRET, U2OS, forskolin, triplicate; shares compounds with MC4R antag cAMP; LANCE TR-FRET; inhibition, % at 6.5 µM; 26% of 1,600 active;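 active = mean inhibition over triplicates above the low-control well mean plus 3 SD, set per campaign, cut at about 13% in these data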;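 note: signal is single emission at 671 nm which falls as cellular cAMP rises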
MC4R antag conf – MC4R cAMP antagonists, retest, confirmation, cell-based, TR-FRET | shares compounds with MC4R antag cAMP | MC4R-expressing cells, MTII-stimulated cAMP | inhibition, % at 6.5 µM | 27% of 1,600 active | AID 602195, 2012; in the data active = inhibition above about 29%
A number is an active result; – = inactive; · = no result given.

SMILES	MC4R antag cAMP	Exocytosis inh	sPLA2-III inh	A1 inh	MC4R barr agon	NTR1 agonist	U2OS cAMP counter	MC4R antag conf
COc1ccc(-n2c(SCC(=O)Nc3ccc(S(=O)(=O)Nc4nccs4)cc3)nnc2-c2ccco2)cc1	·	·	–	·	·	·	·	·
COc1cccc(N(C(=O)c2snc(C(N)=O)c2N)C(C(=O)NCC2CCCO2)c2ccc(F)cc2)c1 (stereo not given)	–	–	–	–	–	–	·	·
COc1cc(OC)cc(C(=O)Nc2ccccc2-c2nnn(CC(=O)Nc3cc(C)on3)n2)c1	30	–	–	–	8.8	–	–	–
COc1ccc(CN2CCN(S(=O)(=O)c3ccc(NC(C)=O)cc3)CC2)c(OC)c1OC	31	–	–	–	–	–	–	–
Cc1ccc(C(=O)NCc2ccc3c(c2)OCO3)c(Cl)c1	–	–	–	·	–	·	·	·
CCOC(=O)c1ccc(NC(=O)NCc2ccccc2OC)cc1	30	–	–	–	–	–	–	–
O=C(CCc1nc(-c2ccccc2Cl)no1)NCCc1ccccc1	29	–	–	–	–	–	–	–
CCn1nnnc1NCc1ccc(OCc2c(F)cccc2Cl)c(OC)c1	32.1	–	–	–	–	–	–	–
C[C@H](O)[C@@H]1CN2CCc3c([nH]c4c(-c5ccccc5)cccc34)[C@@H]2C[C@@H]1N(C)CC1CCCCC1	·	·	–	·	·	·	·	·
O=C(CCN1C(=O)/C(=C\c2ccccc2F)SC1=S)Nc1ccc(C(=O)O)c(O)c1	–	–	–	–	–	–	·	·
C/C(CC(=O)Nc1cccc(Cl)c1Cl)=N\NC(=O)c1ccccc1C	29	–	–	–	–	–	–	–
CC(=O)Nc1ccc(-c2ccnc3c2CC(C)(C(=O)NCCc2ccccc2)O3)cc1 (stereo not given)	–	–	–	·	–	·	·	·
O=C1CCc2cc(S(=O)(=O)N3CCN(Cc4cccc5c4OCO5)CC3)ccc2N1	·	·	–	·	·	·	·	·
COCCCNC(=O)C[C@H]1C[C@@]2(C(=O)OC)C(=C[C@H](COCc3ccccc3)O[C@@H]2C)N(Cc2ccco2)C1=O	·	·	–	·	·	·	·	·
Cc1cc2nccc(-c3ccc(Cl)c([N+](=O)[O-])c3)n2n1	40.9	–	–	–	–	–	–	28.8
CC(C)c1nnc(NC(=O)c2nc(S(=O)(=O)Cc3ccccc3)ncc2Cl)s1	51	–	–	·	–	–	25	47
COc1ccc(-n2c(SCc3cccc4ccccc34)nnc2-c2ccccc2)cc1	·	·	–	·	·	·	·	·
CC(=O)c1cccc(NC(=S)NC(=O)c2ccccc2Cl)c1	30	–	–	–	–	–	–	–
COc1ccc2cc(-c3cn(C(=O)N(c4ccccc4)c4ccccc4)nn3)ccc2c1	·	·	–	·	·	·	·	·
O=C1OC(c2ccccc2)=NC12CC2c1ccc(Cl)cc1 (stereo not given)	28.7	–	–	–	–	–	–	–
COc1ccccc1NS(=O)(=O)c1ccc2oc(SC3CCOC3=O)nc2c1 (stereo not given)	43.9	–	·	–	–	–	35.8	66.7
COC(=O)c1ccc(N)c2c(N)ccc(C(=O)OC)c12	·	·	–	·	·	·	·	·
CCOC(=O)[C@@H]1c2[nH]c3ccccc3c2C[C@@]2(C(=O)OC)C=CCN12	·	·	–	·	·	·	·	·

Screening data from PubChem BioAssay.
